Assay results from article PMC6035748 (Journal of biomedical materials research. Part A, 2018).
Ends that are not written are not given here.

Experiments:
integrin αvβ3 = integrin αvβ3 (Homo sapiens, UniProt P05106+P06756); assay: Bio-layer interferometry; format: binding
Procedure, shortened: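 Biotinylated test peptide, 25 μM stock in 5% DMSO/95% water, diluted 100-fold in 0.05% Tween 20 in 1X PBS. The peptide was loaded onto streptavidin biosensors for 300 s, with 60 s buffer-only steps on either side. Association ran 600 s against human recombinant integrin αvβ3 at 10–300 nM in the same buffer. kon and koff were fitted to a single-binding-site association model.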

MDA-MB-231 tumors = assay: Biodistribution in orthotopic MDA-MB-231 xenograft mouse model; format: in vivo; details: AXT050-IRD800 intravenous, organs harvested 24 h post injection

Sequence of integrin αvβ3 (P06756 31-992 limits assumed): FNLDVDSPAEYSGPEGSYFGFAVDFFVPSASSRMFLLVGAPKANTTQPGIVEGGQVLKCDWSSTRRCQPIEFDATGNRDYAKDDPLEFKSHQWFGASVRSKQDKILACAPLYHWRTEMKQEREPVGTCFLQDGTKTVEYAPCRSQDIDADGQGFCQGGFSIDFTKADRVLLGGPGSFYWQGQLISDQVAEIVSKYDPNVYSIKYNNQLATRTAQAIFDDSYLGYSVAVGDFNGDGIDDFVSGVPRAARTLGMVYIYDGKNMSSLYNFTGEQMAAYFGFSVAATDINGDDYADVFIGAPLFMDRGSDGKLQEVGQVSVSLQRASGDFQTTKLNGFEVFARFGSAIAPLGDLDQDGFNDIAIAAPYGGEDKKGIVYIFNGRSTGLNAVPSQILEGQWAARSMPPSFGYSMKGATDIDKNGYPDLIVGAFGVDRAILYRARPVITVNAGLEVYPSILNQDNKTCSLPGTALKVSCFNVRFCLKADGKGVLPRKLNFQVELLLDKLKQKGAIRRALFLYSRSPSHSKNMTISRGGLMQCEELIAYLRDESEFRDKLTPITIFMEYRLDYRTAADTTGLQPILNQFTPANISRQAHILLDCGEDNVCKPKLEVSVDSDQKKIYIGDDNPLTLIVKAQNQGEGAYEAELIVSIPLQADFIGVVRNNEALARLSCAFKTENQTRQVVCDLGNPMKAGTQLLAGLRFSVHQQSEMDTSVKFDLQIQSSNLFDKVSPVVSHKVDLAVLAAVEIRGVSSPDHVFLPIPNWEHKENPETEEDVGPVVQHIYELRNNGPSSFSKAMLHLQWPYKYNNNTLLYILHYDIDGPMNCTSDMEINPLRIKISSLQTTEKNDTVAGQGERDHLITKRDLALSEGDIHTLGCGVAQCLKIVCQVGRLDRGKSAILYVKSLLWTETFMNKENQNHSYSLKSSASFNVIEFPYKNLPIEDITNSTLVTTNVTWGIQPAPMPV
Sequence of integrin αvβ3 (P05106 27-718 limits assumed): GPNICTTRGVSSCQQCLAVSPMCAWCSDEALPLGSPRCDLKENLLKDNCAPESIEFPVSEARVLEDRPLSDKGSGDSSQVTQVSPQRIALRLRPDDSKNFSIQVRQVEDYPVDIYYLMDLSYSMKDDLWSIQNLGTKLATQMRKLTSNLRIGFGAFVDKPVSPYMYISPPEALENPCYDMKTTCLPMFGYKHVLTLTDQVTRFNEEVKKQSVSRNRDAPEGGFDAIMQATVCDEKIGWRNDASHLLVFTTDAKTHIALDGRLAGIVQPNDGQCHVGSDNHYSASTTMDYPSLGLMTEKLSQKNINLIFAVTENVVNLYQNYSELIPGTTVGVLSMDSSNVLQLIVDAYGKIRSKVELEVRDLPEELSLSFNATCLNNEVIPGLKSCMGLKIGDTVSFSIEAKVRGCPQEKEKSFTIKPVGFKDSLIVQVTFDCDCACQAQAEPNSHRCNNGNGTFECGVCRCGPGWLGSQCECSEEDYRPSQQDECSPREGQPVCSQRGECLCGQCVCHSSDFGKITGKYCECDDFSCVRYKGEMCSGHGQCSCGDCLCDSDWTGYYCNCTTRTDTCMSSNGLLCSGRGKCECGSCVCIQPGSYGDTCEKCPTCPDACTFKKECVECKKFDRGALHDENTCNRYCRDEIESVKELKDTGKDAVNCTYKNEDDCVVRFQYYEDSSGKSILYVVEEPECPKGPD

- koff (integrin αvβ3): 0.0032 s⁻¹
Sequence: LRRFSTAPFAFIDINDVINF [AXT050]
- organ with highest detection / main route of clearance (MDA-MB-231 tumors): highest level of its detection in the kidneys
